According to ChEMBL document CHEMBL4673384, “Studying Histone Deacetylase Inhibition and Apoptosis Induction of Psammaplin A Monomers with Modified Thiol Group” (ACS Med Chem Lett, 2021):
Calls of active or inactive are those of the source. The rule behind the calls is not given here.

Assays:
[1] = target: T1, Histone deacetylase 2 (Homo sapiens, UniProt Q92769); assay: Inhibition of HDAC2 in human HL-60 cells assessed as increase in Ac-H3 level at 20 uM incubated for 24 hrs by Western blot analysis; assay type: cell-based
Summary of the method: (§1)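 Compound given to HL-60 cells for 24 h at the stated concentrations, then lysed. Acetyl-histone H3 and acetyl-α-tubulin levels were read by Western blot, with total H3, α-tubulin or β-actin as references.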

[2] = target: Histone deacetylase 3 (Homo sapiens) (UniProt O15379); assay: Inhibition of HDAC3 in human HL-60 cells assessed as increase in Ac-H3 level at 20 uM incubated for 24 hrs by Western blot analysis; assay type: cell-based; summary of the method: as §1
[3] = target: T2, Histone deacetylase 1 (Homo sapiens, UniProt Q13547); assay: Inhibition of HDAC1 in human HL-60 cells assessed as increase in Ac-H3 level at 20 uM incubated for 24 hrs by Western blot analysis; assay type: cell-based; summary of the method: as §1
[4] = test system: HL-60; assay: Induction of apoptosis in human HL-60 cells assessed as necrotic cells at 20 uM incubated for 24 hrs by propidium iodide and annexin-V FITC staining based FACS analysis (reference value: 0.5 %); assay type: functional
[5] = test system: HL-60; assay: Induction of apoptosis in human HL-60 cells assessed as late apoptotic cells at 20 uM incubated for 24 hrs by propidium iodide and annexin-V FITC staining based FACS analysis (reference value: 3.7 %); assay type: functional
[6] = test system: HL-60; assay: Induction of apoptosis in human HL-60 cells assessed as early apoptotic cells at 20 uM incubated for 24 hrs by propidium iodide and annexin-V FITC staining based FACS analysis (reference value: […]); assay type: functional
[7] = test system: HL-60; assay: Induction of apoptosis in human HL-60 cells assessed as viable cells at 20 uM incubated for 24 hrs by propidium iodide and annexin-V FITC staining based FACS analysis (reference value: 93.9 %); assay type: functional; conditions: read-out: Activity
[8] = target: T3, Protein deacetylase HDAC6 (Homo sapiens, UniProt Q9UBN7); assay: Inhibition of recombinant full length C-terminal FLAG-tagged human HDAC6 expressed in baculovirus infected Sf9 cells using Boc-Lys(Ac)-AMC as substrate preincubated for 15 mins followed by substrate addition and measured after 60 mins by fluorescence based assay
T3 sequence (Q9UBN7 whole entry): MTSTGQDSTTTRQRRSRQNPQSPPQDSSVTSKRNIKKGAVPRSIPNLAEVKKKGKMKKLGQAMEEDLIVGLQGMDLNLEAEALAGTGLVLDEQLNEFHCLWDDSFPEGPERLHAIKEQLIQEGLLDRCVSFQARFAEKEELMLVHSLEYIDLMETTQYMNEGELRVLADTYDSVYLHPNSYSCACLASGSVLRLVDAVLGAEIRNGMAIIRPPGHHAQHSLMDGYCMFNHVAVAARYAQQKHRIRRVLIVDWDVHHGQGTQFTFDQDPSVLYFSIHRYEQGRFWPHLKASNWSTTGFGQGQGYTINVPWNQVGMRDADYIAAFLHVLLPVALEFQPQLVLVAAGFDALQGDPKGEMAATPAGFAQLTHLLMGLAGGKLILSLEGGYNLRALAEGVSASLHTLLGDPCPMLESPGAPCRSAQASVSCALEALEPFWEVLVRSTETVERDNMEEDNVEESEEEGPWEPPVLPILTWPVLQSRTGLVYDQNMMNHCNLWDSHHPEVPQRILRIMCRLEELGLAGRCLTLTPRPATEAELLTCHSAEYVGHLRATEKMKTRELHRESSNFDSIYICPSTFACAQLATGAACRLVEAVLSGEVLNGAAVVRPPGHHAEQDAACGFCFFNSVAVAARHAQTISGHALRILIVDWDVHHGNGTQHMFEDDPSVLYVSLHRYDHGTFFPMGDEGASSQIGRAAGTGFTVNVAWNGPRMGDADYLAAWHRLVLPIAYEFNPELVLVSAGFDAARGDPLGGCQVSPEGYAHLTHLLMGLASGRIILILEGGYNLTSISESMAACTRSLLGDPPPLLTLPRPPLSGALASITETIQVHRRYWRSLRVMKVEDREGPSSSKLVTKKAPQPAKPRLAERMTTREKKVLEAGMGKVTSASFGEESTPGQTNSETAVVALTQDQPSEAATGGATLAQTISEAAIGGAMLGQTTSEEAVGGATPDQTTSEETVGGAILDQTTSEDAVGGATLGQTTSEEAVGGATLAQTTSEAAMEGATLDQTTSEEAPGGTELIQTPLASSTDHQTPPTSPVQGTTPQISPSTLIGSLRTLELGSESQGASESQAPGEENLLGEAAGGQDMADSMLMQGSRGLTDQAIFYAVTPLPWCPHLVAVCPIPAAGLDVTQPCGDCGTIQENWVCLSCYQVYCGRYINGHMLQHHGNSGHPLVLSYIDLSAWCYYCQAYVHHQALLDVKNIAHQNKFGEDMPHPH

[9] = target: Histone deacetylase 3/Nuclear receptor corepressor 2 (HDAC3/NCoR2) (Homo sapiens, UniProt O15379); assay: Inhibition of C-terminal His-tagged recombinant human HDAC3 (1 to 428 residues)/N-terminal GST-tagged recombinant human NCoR2 (395 to 489 residues) co-expressed in baculovirus infected Sf9 cells using Boc-Lys(Ac)-AMC as substrate preincubated for 15 mins followed by substrate addition and measured after 60 mins by fluorescence based assay
[10] = target: T1, Histone deacetylase 2; assay: Inhibition of recombinant full length C-terminal FLAG-tagged human HDAC2 expressed in baculovirus infected Sf9 cells using Boc-Lys(Ac)-AMC as substrate preincubated for 15 mins followed by substrate addition and measured after 60 mins by fluorescence based assay
[11] = target: T2, Histone deacetylase 1; assay: Inhibition of recombinant full length C-terminal FLAG/His-tagged human HDAC1 expressed in baculovirus infected Sf9 cells using Boc-Lys(Ac)-AMC as substrate preincubated for 15 mins followed by substrate addition and measured after 60 mins by fluorescence based assay
[12] = test system: HL-60; assay: Growth inhibition of human HL-60 cells after 72 hrs by trypan blue dye based assay; assay type: functional; conditions: for GI50: Homo sapiens, HL-60
Summary of the method: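 HL-60 leukemia cells were exposed to compound for 72 h. Growth inhibition is reported as IG50 (half the growth inhibition concentration), as means plus SD of three independent experiments.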

[13] = Toxicity in mouse LL/2 cells inoculated C57BL/6J mouse assessed as effect on body weight by measuring end body weight at 25 mg/kg, ip administered for 12 days and measured for every 2 days (reference value: 18.1 +/- 0.2 g); assay type: organism-based; conditions: in vivo, 288 h, time 12 day
[14] = Toxicity in mouse LL/2 cells inoculated C57BL/6J mouse assessed as effect on body weight by measuring initial body weight at 25 mg/kg, ip administered for 12 days measured for every 2 days (reference value: 18.4 +/- 0.4 g); assay type: organism-based; conditions: in vivo, 288 h, time 12 day
[15] = Antitumor activity against mouse LL/2 cells inoculated in C57BL/6J mouse assessed as reduction of tumor weight at 25 mg/kg, ip administered for 12 days measured at day 14 (reference value: 0.98 +/- 0.07 g); assay type: functional, Lewis lung carcinoma; conditions: time 12 day

T1 sequence (Q92769 whole entry): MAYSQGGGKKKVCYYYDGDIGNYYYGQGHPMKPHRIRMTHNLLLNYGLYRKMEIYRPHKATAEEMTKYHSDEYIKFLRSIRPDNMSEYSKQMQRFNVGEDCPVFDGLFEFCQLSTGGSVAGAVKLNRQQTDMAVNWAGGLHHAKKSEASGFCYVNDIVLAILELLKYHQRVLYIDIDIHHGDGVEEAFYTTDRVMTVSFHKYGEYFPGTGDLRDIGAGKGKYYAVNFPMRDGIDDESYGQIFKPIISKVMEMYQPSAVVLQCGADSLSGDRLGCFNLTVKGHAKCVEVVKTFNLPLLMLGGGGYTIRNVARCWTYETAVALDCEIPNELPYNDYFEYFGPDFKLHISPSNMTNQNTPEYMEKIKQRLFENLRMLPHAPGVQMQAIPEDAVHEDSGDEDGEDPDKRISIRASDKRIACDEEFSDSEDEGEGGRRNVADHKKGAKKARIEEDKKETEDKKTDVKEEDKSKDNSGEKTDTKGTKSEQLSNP
T2 sequence (Q13547 whole entry): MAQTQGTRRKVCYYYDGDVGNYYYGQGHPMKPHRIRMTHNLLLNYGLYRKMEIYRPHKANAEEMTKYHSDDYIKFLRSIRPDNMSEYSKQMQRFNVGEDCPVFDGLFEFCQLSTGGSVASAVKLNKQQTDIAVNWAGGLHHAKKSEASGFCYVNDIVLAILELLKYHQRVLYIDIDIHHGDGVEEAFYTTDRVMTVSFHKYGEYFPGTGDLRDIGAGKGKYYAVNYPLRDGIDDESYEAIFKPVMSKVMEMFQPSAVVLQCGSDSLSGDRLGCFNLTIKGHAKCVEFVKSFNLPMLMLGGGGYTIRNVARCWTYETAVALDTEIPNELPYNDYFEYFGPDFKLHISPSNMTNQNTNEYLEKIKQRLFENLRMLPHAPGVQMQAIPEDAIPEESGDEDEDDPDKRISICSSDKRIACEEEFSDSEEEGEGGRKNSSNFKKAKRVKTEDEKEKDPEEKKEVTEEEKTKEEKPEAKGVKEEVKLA
Chain of Histone deacetylase 3/Nuclear receptor corepressor 2 (HDAC3/NCoR2) (O15379 whole entry, the tested form may be a part): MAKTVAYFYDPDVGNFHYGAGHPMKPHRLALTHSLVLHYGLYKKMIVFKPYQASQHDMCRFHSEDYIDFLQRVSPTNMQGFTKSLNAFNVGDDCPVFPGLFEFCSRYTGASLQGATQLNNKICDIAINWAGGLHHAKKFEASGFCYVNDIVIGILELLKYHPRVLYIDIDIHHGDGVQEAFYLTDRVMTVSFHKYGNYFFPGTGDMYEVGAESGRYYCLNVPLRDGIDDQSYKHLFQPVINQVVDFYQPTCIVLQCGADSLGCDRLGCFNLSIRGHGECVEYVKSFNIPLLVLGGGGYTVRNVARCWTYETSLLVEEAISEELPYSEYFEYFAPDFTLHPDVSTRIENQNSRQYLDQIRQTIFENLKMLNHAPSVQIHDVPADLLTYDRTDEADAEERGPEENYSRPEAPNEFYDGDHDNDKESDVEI
Chain of Histone deacetylase 3/Nuclear receptor corepressor 2 (HDAC3/NCoR2) (Q9Y618 whole entry, further chain, the tested form may be a part): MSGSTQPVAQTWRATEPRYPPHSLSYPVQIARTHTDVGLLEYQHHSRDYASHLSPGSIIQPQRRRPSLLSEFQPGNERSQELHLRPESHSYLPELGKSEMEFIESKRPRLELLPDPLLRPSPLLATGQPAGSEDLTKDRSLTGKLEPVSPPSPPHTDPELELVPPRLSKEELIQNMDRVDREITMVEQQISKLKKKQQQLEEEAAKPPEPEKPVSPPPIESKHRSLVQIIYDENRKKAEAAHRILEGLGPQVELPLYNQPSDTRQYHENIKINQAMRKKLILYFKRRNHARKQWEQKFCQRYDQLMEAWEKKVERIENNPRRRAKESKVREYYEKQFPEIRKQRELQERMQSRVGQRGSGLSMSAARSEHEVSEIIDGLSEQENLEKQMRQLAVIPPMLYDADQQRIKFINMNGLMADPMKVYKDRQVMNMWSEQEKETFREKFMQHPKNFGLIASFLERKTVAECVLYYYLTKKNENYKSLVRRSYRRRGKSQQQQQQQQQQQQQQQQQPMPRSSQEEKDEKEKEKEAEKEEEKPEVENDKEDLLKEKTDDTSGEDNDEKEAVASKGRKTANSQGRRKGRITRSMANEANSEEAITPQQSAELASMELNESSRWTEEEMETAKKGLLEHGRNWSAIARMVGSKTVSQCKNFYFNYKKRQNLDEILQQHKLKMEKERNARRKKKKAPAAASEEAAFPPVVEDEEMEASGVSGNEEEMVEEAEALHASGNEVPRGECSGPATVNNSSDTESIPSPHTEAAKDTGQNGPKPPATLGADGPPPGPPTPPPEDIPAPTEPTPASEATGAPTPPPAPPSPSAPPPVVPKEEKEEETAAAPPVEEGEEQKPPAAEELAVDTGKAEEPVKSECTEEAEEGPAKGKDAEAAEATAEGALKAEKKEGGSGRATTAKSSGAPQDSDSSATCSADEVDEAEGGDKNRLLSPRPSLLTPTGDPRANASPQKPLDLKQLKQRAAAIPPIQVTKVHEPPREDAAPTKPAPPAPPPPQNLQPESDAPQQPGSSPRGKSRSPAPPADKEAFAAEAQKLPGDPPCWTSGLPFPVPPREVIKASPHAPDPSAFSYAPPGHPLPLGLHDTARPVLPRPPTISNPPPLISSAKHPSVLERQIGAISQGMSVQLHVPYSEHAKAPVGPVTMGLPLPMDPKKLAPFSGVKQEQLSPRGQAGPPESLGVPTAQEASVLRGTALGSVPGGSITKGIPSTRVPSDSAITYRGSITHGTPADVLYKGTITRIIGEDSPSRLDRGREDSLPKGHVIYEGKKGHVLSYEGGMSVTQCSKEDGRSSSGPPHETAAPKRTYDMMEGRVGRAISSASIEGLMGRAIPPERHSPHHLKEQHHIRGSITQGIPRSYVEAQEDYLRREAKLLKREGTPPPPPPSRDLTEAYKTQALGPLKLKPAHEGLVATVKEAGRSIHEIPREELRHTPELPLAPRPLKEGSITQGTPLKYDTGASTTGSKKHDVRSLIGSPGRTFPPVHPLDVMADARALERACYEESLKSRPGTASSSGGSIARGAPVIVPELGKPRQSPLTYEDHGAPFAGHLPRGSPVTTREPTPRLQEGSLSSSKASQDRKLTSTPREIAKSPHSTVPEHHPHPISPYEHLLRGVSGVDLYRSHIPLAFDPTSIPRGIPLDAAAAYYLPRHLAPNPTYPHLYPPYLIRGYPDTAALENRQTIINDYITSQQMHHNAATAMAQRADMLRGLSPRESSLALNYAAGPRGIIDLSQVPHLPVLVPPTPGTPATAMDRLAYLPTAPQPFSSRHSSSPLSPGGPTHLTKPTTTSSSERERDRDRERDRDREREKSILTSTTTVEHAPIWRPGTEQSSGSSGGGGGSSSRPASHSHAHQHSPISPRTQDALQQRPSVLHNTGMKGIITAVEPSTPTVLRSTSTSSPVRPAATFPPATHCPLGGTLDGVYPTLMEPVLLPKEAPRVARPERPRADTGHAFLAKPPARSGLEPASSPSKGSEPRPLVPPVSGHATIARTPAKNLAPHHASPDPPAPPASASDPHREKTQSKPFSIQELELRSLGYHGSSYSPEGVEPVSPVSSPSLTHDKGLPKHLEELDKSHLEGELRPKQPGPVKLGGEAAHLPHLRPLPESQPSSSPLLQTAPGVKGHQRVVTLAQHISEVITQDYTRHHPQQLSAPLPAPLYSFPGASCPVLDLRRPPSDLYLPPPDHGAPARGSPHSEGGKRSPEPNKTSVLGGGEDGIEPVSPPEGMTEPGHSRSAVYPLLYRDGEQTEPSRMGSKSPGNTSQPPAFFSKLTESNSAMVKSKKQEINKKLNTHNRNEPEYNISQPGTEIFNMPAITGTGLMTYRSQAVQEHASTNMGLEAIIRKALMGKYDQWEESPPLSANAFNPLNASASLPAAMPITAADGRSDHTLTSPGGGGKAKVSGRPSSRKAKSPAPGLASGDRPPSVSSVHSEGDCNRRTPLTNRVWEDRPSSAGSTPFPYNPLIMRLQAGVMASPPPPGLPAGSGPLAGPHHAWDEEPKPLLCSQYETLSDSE
Chain of Histone deacetylase 3 (Homo sapiens) (O15379 whole entry): as the sequence (O15379 whole entry, the tested form may be a part) above

SMILES | inhibition [1] | inhibition [2] | inhibition [3] | Activity [4] [%] | Activity [5] [%] | Activity [6] [%] | viability at 20 µM [7] [%] | IC50 [8] [µM] | IC50 [9] [µM] | IC50 [10] [µM] | IC50 [11] [µM] | GI50 [12] [µM] | IG50 [12] [µM] | Activity [13] [g] | Activity [14] [g] | Activity [15] [g]
O=C(NCCO)/C(Cc1ccc(O)c(Br)c1)=N/O | inactive | inactive | inactive | 0.1 | 3.7 | 1.7 | 94.4 | > 10 | > 10 | > 10 | > 10 | 20 | – | – | – | –
CCCNC(=O)/C(Cc1ccc(O)c(Br)c1)=N/O | inactive | inactive | inactive | 0.2 | 2.5 | 1.8 | 95.5 | > 10 | > 10 | > 10 | > 10 | 13.5 | – | – | – | –
Nc1ccccc1NC(=O)CCCCNC(=O)/C(Cc1ccc(O)c(Br)c1)=N/O | – | – | – | – | – | – | – | > 10 | 1.43 | 9.76 | > 10 | – | >40 | – | – | –
Nc1ccccc1NC(=O)CCNC(=O)/C(Cc1ccc(O)c(Br)c1)=N/O | – | – | – | – | – | – | – | > 10 | > 10 | > 10 | > 10 | – | >40 | – | – | –
O=C(CNC(=O)/C(Cc1ccc(O)c(Br)c1)=N/O)NO | – | – | – | – | – | – | – | > 10 | 1.23 | 9.21 | 2.93 | – | >40 | – | – | –
O=C(CCCCCCC(=O)Nc1ccccc1)NO [VORINOSTAT] | – | – | – | – | – | – | – | – | – | – | – | – | – | 18.1 | 17.9 | 0.55
CCCCNC(=O)/C(Cc1ccc(O)c(Br)c1)=N/O | – | – | – | – | – | – | – | > 10 | > 10 | > 10 | > 10 | 36 | – | – | – | –
